TRPC6 inhibitor: blocks the mouse TRPC6 cation channel | Q61143 | HEK293-TRPC6, membrane potential dye, ACh-evoked depolarization; stronger effect = lower value | B-score at 10 µM | hit rate 1.1% among 310,000 | AID 2553;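 active means B-score under library mean minus 3 SD, initial fluorescence not abnormally high, positive integrated signal ratio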;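 further: B-score derived from integrated fluorescence ratio over the kinetic read; more negative B-score means stronger inhibition of depolarization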
TRPC4 block: TRPC4 (mouse) channel inhibition; HEK293 TRPC4beta/mu-opioid, DAMGO-evoked Fluo4 calcium flux; stronger effect = lower value; B-score at 10 µM; hit rate 0.39% among 300,000;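 active means B-score over 3 SD under the library average, no early fluorescence shift, positive overall ratio signal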
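test system = HEK293 cells with stable TRPC4beta plus mu-opioid receptor expression | detection = Fluo4 Ca2+ flux fluorescence | read-out = integrated fluorescence ratio relative to baseline, converted to per-well B score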
TRPC4 act: opens the mouse TRPC4 cation channel; B-score at 10 µM; hit rate 0.49% among 310,000; Q9QUQ5; AID 2237; HEK293 TRPC4beta/mu-opioid, Fluo4 calcium fluorescence; stronger effect = higher value;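 active means B-score above 5 SD of library B-scores, and initial fluorescence ratio not above library mean plus 5 SD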;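 further: positive B-score marks a calcium rise read as TRPC4 activation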
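Material: TRPC4beta and mu-opioid receptor HEK293 stable cells | Incubation: 45 min room-temperature Fluo4 loading, 110 s read | Detection: Kinetic Fluo4 calcium fluorescence | Measure: Integrated baseline-normalised fluorescence ratio, converted to per-well B score | Benchmarks: Low control buffer alone, high control maximal DAMGO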
TRPC6 activator: mouse TRPC6 channel activation; Q61143; HEK293-TRPC6 membrane potential dye fluorescence; stronger effect = higher value; B-score at 10 µM; hit rate 0.13% among 310,000; AID 2550;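 active means B-score of the integrated fluorescence ratio above library mean plus 3 SD, and starting fluorescence ratio within library mean plus 5 SD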;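 further: higher score means more depolarization so channel activation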
TRPC4 PAM: TRPC4 (mouse) allosteric potentiation; HEK293 TRPC4beta/mu-opioid, DAMGO EC20, Fluo-4 Ca2+ flux; stronger effect = higher value; B-score at 10 µM; hit rate 0.42% among 310,000;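 active means B-score of calcium response area above 5 SD of library B-scores, with initial fluorescence ratio within 5 SD of library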
Each line names hits and unclear results; the compound was inactive in the other large screens. Rows were chosen to be rich in hits. Some 2.3% of all compounds tested hit in one or more screens of this group.

Cc1c(C(=O)c2ccc(Cl)cc2[N+](=O)[O-])c2ccccn2c1CCC#N	TRPC4 PAM 14
CC12CN3CC(C)(CN(C1)C3c1ccc(Cl)cc1Cl)C2O (stereo not drawn)	TRPC4 block -6, TRPC4 act 48
CN1CCN(CCCN2c3ccccc3Sc3ccc(Cl)cc32)CC1	none
O=c1c2ccc(Cl)cc2nc(-c2cccc(C(F)(F)F)c2)n1O	TRPC4 act 51
CCCCOc1ccc(CN=C(N)N)cc1Cl	none
CCN(C(=O)c1cc(S(=O)(=O)N2CCOCC2)cn1C)c1cccc(C)c1	none
CN(Cc1ccccc1)C(=O)COC(=O)C1CCN(S(=O)(=O)c2ccc3c(c2)OCCO3)CC1	none
Cc1ccc(S(=O)(=O)Nc2ccccc2C(=O)Nc2nc(-c3ccc(F)cc3)cs2)cc1	none
Cc1cc(C)n2nc(CC(=O)NNC(=O)c3ccccc3Cl)nc2n1	none
Cc1csc(NC(=O)c2ccc(S(=O)(=O)N3CCN(C)CC3)cc2)n1	none
CCOCCCn1c(=S)[nH]c2cc(C(=O)NCCCN(CC)CC)ccc2c1=O	TRPC4 PAM 24
Cc1ncc([N+](=O)[O-])n1CC(=O)Nc1ccc(Br)cc1	none
OC1(c2cccs2)CN(c2ccc(Br)cc2)C2=[N+]1CCCS2 (stereo not drawn)	none
Cc1ncc(CO)c(CNc2ccc(Oc3ccccc3)cc2)c1O	none
CCC(=O)Nc1nnc(S(=O)(=O)N(C)c2cc(C)cc(C)c2)s1	none
CC(=O)c1c(C)oc2ccc(N(C(C)=O)S(=O)(=O)c3cccc4cccnc34)cc12	none
Cc1c(CCOC(=O)c2ccccc2)sc[n+]1CC(=O)c1ccc(Br)cc1	none
CCCCCCc1cc2cc(-c3nnc(-c4cc(OC)c(OC)c(OC)c4)o3)c(=O)oc2cc1O	TRPC4 PAM 40
CCCCN(CC)CCCNC(=O)c1csc2c1CCCCC2	TRPC4 act 111
N=c1c(C(=O)NCCc2ccccc2)cc2c(=O)n3ccccc3nc2n1CCCN1CCOCC1	none
CC(C)(C)c1[nH]nc2c1C(C1C=CCCC1)C(C#N)=C(N)O2 (stereo not drawn)	none
Cc1cc2oc(C(=O)N(Cc3cccs3)C3CCS(=O)(=O)C3)cc(=O)c2cc1Cl (stereo not drawn)	TRPC4 PAM 95
COc1cc([N+](=O)[O-])ccc1NC(=O)CN1CCOCC1	none
CC1(c2ccccc2)CC(C)(C)N(C(=O)C2CCCO2)c2ccccc21 (stereo not drawn)	TRPC4 block -7
Cc1nc(Nc2ccccc2)sc1C(=O)Nc1ccccc1	none
O=C1C(Cl)=C(N2CCN(Cc3ccccc3)CC2)C(=O)N1Cc1ccccc1	none
c1ccc2c(-c3cn4ccccc4n3)c[nH]c2c1	TRPC6 inhibitor -5.47, TRPC4 block -9
Nc1cccc(C(=O)OCC(=O)Nc2cccc3c2C(=O)c2ccccc2C3=O)c1	none
Cn1c2ccccc2c(=O)c2c(=O)n(-c3ccccc3)c(-c3ccc(C(C)(C)C)cc3)nc21	TRPC4 PAM 21
CN1CCN(c2ccc(NC(=O)c3sc4ccccc4c3Cl)cc2)CC1	none
CCOc1ccc(S(=O)(=O)N2CCOCC2)cc1NC(=O)CSCc1c(C)noc1C	TRPC4 PAM 10
COc1ccc(C2CC(=O)N(CCCN(C)CCc3ccc(OC)c(OC)c3)C2)cc1 (stereo not drawn)	TRPC4 PAM 13
CCOc1ccc(-n2c(SCC(=O)N3CCC(C(=O)O)CC3)nc3ccccc3c2=O)cc1	none
O=C(Nc1cc(F)ccc1F)C1CCN(S(=O)(=O)c2cccc3nonc23)CC1	none
O=C(CSc1nnc(-c2ccccc2)o1)c1ccc2c(c1)OCCO2	TRPC4 block -6
CCOC(=O)c1sc(NC(=O)c2cc(-c3ccc(C)cc3)nc3ccccc23)c(C#N)c1C	none
Cc1cc(Cl)c(OCCn2ccnc2)c(Br)c1	none
COc1ccc2sc(N(CCCN(C)C)C(=O)c3ccc(S(=O)(=O)N4CCCc5ccccc54)cc3)nc2c1	TRPC4 PAM 18
Clc1cccc(OCCOCCN2CCNCC2)c1Cl	TRPC4 act 44
COc1ccccc1CNC(=O)C1CC2Cn3c(nc4cc(C)c(C)cc43)C2N1C (stereo not drawn)	none
COc1ccc(O)c(CN2CCCC(N3CCN(c4ccccc4OC)CC3)C2)c1 (stereo not drawn)	TRPC4 act 43
CN1CCC(=O)N([C@H](CSc2ccc(Br)cc2)Cc2ccccc2)CC1	TRPC4 act 79
COc1ccc(-c2cc(C)no2)cc1S(=O)(=O)NCCCN(C)Cc1ccccc1	TRPC4 PAM 14
CCc1cc(OCCN2C(=O)NC(C)(C)C2=O)ccc1Cl	TRPC4 PAM 14
N#CCCn1cc(CNCc2ccccc2)c(-c2cccc([N+](=O)[O-])c2)n1	TRPC4 block -6
CC(C)c1ccccc1NC(=S)NN(Cc1ccccc1)c1ccccc1	TRPC4 PAM 27
O=C1CSC(c2cccnc2)N1c1ccc(Cl)cc1 (stereo not drawn)	none
O=c1oc2ccccc2c2c1ncn2CCN1CCOCC1	none
CCOc1cccc(/C=C(\C#N)C(=O)NC2CC2)c1	none
COc1ccccc1C1=NOC(Cn2c(NCCOCCO)nc3c2c(=O)n(C)c(=O)n3C)C1 (stereo not drawn)	none
Cc1ccccc1C(=O)NNC(=S)NC(=O)c1cccs1	TRPC4 act 159
COc1ccc(CNC(=O)CN(C)Cc2ccccc2F)cc1OC	TRPC4 block -6
CN(C)c1ccc([N+](=O)[O-])cc1C(=O)NCC(c1ccco1)N(C)C (stereo not drawn)	TRPC4 block -5
COc1ccc(OC)c(-c2nn(-c3ccccc3)cc2C(=O)NCC(c2cccs2)N2CCOCC2)c1 (stereo not drawn)	none
COC(CNC(=O)c1c[nH]c2ccc(S(=O)(=O)N(C)c3ccc(F)cc3)cc2c1=O)OC	none
c1ccc(Cn2nnnc2C(c2cccnc2)N2CCN(C3CCCCC3)CC2)cc1 (stereo not drawn)	TRPC4 act 103
CC1CCN(c2nc3ccc(C(=O)N4CCN(Cc5ccccc5)CC4)cc3s2)CC1	none
CC(CN1CCCC(C(N)=O)C1)c1ccccc1 (stereo not drawn)	TRPC4 act 131
O=c1c2cc(Br)ccc2nc(-c2ccc(Cl)cc2)n1O	TRPC4 act 175
COCc1ccc(CN2CCC(C(=O)Nc3cccc(-c4cccc(Cl)c4)c3)CC2)o1	none
CSc1ccc(S(=O)(=O)NCC(=O)OCC(=O)N(Cc2ccccc2)C(C)C)cc1[N+](=O)[O-]	none
Cc1ccc(S(=O)(=O)Nc2ccnc(-c3cccnc3)n2)cc1	none
CCc1cc(OCCN(C)C)ccc1Cl	TRPC4 act 100, TRPC4 PAM 26
CN(C)/C=C1\C(=O)N(c2ccc([N+](=O)[O-])cc2)N=C1c1ccccc1	TRPC4 block -6, TRPC4 act 47
O=C(c1cc(N2CCOCC2)c(F)cc1[N+](=O)[O-])N1CCOCC1	none
CN1CCN(NC(=O)Nc2cc(Cl)cc(Cl)c2)CC1	TRPC4 PAM 26
COc1ccccc1CNC(=O)COC(=O)c1cccc(S(=O)(=O)N2CCCC2)c1	none
Nc1c2c(nc3ccc(Br)cc13)N(Cc1ccccc1)CC2	none
COc1ccc2ccccc2c1/C=N/NC(=O)c1cccc(Br)c1	none
O=C(COc1ccc(S(=O)(=O)N2CCCC2)cc1)N1CCCCC1	none

Screening results (PubChem BioAssay)
